This is an account of results in ChEMBL document CHEMBL4052592, “Identification of Cyclic Depsipeptides and Their Dedicated Synthetase from Hapsidospora irregularis” (J Nat Prod, 2017).

Activity calls are given as the source filed them. The rule behind the calls is not given here.

Common to all, as to format: cell-based
For data set [1], the target named is Transient receptor potential cation channel subfamily A member 1 (Homo sapiens, UniProt O75762). As to the kind of experiment: Activation of human TRPA1 expressed in HEK293 cells assessed as induction of calcium influx at 100 uM by fluro 4-AM dye-based fluorescence assay. The note with it: hek293, 100 µM. The procedure, abridged: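 Stable HEK-293 line grown to confluence on gelatin-coated wells (DMEM:F12, 5% FBS, geneticin 300 μg/mL). Cells loaded 1 h at 37 °C with Fluo 4-Direct/LHC-9, washed into LHC-9 with 1 mM probenecid and Trypan Red, then held 30 min at 37 °C. Compound added at 3× in calcium assay buffer. Fluorescence read 1 min at 37 °C as max ΔF/s versus medium only, expressed as % of 250 μM 2,4-ditert-butylphenol response. At least three replicates.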
Sequence of Transient receptor potential cation channel subfamily A member 1 (O75762 whole entry): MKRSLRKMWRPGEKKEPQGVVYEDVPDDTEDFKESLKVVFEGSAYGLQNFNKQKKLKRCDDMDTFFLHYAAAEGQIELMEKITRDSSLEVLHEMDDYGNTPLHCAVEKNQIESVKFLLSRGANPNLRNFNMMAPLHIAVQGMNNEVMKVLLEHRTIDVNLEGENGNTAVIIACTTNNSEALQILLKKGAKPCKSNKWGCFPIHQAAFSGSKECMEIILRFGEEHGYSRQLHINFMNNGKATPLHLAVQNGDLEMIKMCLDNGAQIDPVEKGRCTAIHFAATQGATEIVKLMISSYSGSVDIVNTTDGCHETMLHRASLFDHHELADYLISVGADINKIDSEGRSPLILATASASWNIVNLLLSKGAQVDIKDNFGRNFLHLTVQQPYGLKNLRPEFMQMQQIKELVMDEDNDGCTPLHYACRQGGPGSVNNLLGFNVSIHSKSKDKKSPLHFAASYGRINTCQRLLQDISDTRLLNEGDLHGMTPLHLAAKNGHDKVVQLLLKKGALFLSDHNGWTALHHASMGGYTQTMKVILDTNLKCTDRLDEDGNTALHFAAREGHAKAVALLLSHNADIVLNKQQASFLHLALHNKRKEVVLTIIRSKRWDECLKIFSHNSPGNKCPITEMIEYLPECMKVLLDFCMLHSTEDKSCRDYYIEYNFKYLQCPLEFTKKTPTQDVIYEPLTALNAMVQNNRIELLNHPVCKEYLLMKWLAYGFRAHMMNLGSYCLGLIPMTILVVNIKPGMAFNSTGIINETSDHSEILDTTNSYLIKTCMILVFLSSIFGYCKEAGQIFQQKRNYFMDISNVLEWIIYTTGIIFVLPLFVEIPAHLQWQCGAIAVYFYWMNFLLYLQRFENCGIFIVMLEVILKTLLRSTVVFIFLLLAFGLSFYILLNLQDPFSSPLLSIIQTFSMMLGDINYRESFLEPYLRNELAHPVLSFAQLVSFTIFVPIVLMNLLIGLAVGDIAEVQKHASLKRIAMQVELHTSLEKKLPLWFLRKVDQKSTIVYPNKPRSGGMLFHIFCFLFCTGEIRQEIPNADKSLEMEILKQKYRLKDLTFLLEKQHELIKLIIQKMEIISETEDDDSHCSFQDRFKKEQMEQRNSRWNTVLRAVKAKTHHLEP

Data set [2] deals with Transient receptor potential cation channel subfamily M member 8 (Homo sapiens) (UniProt Q7Z2W7). As to the kind of experiment: Activation of human TRPM8 expressed in HEK293 cells assessed as induction of calcium influx at 100 uM by fluro 4-AM dye-based fluorescence assay. Summed up: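 Uses the same HEK-293 stable-line culture and Fluo 4-AM loading (1 h, 37 °C), followed by the probenecid/Trypan Red LHC-9 wash and 30 min equilibration at 37 °C. Treatment is made at 3× in LHC9. Max ΔF/s is read over 1 min at 37 °C, normalized to medium-only and given as % of the 25 μM icilin control. Three or more replicates.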
Sequence of Transient receptor potential cation channel subfamily M member 8 (Homo sapiens) (Q7Z2W7 whole entry, looked up): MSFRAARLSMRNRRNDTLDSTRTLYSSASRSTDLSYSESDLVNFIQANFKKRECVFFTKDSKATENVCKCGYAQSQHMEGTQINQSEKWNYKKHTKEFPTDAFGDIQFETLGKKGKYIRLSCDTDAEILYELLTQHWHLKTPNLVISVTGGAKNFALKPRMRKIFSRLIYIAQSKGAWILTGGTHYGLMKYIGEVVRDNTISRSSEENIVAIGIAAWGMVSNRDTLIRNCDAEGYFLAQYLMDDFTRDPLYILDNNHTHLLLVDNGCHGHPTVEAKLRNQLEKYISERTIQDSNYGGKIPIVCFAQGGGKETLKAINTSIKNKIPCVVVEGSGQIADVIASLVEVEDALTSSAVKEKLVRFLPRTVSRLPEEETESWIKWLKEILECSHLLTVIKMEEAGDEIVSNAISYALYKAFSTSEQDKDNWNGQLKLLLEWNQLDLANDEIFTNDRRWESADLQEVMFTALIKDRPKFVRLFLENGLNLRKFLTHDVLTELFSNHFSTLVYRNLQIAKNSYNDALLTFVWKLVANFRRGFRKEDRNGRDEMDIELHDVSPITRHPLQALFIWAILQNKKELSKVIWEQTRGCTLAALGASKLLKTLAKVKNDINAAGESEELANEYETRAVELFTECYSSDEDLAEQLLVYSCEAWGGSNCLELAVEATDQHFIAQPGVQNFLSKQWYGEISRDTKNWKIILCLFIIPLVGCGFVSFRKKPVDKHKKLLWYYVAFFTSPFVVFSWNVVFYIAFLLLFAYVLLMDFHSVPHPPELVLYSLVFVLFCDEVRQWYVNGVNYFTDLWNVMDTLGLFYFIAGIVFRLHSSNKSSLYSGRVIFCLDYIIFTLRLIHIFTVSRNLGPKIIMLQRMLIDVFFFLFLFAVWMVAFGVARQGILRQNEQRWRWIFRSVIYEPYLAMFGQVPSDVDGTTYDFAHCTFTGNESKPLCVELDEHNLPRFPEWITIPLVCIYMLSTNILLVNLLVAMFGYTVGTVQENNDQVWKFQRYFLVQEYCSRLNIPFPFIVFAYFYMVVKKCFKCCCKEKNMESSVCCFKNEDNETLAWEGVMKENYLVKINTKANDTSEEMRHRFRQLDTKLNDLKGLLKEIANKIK

Data set [3] deals with T1, Transient receptor potential cation channel subfamily V member 3 (Homo sapiens) (UniProt Q8NET8).
T1 sequence (whole entry): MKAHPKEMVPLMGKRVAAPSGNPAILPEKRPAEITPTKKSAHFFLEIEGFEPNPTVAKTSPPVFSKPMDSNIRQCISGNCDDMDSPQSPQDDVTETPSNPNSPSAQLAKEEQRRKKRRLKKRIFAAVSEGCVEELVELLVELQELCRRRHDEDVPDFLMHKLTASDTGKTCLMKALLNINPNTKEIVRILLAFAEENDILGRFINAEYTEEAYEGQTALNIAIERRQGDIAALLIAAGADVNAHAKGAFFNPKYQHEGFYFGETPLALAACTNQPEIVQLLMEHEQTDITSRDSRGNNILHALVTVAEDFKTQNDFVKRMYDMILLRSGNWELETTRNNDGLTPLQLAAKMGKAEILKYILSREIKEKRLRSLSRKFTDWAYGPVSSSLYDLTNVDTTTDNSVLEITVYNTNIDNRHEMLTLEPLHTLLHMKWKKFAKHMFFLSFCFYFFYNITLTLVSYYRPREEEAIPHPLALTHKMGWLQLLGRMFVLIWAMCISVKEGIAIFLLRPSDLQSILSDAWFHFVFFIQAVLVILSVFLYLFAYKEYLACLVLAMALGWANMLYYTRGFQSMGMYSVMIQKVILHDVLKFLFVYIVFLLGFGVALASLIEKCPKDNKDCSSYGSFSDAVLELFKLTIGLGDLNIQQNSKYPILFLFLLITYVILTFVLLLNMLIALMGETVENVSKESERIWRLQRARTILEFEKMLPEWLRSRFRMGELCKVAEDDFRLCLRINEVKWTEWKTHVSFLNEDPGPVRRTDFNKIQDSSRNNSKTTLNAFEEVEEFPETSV
As to the kind of experiment: Activation of human TRPV3 expressed in HEK293 cells assessed as induction of calcium influx at 100 uM by fluro 4-AM dye-based fluorescence assay. Summed up: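 Confluent HEK-293 cells stably expressing the channel are dye-loaded 1 h at 37 °C, washed, and equilibrated 30 min at 37 °C in LHC-9 with 1 mM probenecid. Compounds are dosed at 3× in calcium assay buffer. The 1-min read at 37 °C gives max ΔF/s over medium, reported as % of the 300 μM carvacrol agonist control. At least three replicates.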

In data set [4] the target is Transient receptor potential cation channel subfamily V member 4 (Homo sapiens) (UniProt Q9HBA0). The experiment in a line: Activation of human TRPV4 expressed in HEK293 cells assessed as induction of calcium influx at 100 uM by fluro 4-AM dye-based fluorescence assay. The procedure, abridged:
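HEK-293 stable overexpressors on gelatin-coated plates are loaded with Fluo 4-AM (1 h, 37 °C), then given probenecid/Trypan Red LHC-9 and 30 min at 37 °C. Treatments are prepared at 3× in LHC9, with 1-min monitoring at 37 °C. Max ΔF/s versus medium only is given as % of the 30 nM GSK1016790A control. Three replicates minimum.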

Data set [5] concerns the target Transient receptor potential cation channel subfamily V member 1 (Homo sapiens) (UniProt Q8NER1). As to the kind of experiment: Activation of human TRPV1 expressed in BEAS-2B cells assessed as induction of calcium influx at 100 uM by fluro 4-AM dye-based fluorescence assay. The procedure, abridged: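 TRPV1-overexpressing BEAS-2B cells are loaded with Fluo 4-Direct/LHC-9 at room temperature, washed into LHC-9 containing probenecid and Trypan Red, and incubated 30 min at 37 °C. Test solution is made at 3× in LHC9. Fluorescence is followed 1 min at 37 °C. Max ΔF/s relative to medium is expressed as % of the response to 10 μM capsaicin. Minimum triplicate.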

Sequence of Transient receptor potential cation channel subfamily V member 4 (Homo sapiens) (Q9HBA0 whole entry): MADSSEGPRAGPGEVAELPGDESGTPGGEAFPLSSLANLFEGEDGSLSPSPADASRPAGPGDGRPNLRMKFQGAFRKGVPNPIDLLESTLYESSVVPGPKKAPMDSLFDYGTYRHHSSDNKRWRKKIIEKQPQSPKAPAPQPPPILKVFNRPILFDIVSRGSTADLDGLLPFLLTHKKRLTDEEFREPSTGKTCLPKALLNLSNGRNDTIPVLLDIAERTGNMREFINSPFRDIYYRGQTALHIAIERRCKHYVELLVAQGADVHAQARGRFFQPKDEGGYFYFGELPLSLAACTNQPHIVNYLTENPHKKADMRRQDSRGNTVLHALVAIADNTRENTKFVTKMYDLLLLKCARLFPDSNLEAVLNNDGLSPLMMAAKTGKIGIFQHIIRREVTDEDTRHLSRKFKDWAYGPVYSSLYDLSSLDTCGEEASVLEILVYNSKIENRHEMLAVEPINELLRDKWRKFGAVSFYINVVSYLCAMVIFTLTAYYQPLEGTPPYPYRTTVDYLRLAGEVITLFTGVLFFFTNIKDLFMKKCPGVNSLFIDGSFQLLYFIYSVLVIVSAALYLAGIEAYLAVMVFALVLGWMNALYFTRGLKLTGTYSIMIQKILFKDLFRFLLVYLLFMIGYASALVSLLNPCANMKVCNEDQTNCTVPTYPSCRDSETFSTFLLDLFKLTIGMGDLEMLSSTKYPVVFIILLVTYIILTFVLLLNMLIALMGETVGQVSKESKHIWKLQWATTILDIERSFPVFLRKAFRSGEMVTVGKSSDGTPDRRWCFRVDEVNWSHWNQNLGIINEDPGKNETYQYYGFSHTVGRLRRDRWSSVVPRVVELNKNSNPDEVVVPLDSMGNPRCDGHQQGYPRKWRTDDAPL
Sequence of Transient receptor potential cation channel subfamily V member 1 (Homo sapiens) (Q8NER1 whole entry): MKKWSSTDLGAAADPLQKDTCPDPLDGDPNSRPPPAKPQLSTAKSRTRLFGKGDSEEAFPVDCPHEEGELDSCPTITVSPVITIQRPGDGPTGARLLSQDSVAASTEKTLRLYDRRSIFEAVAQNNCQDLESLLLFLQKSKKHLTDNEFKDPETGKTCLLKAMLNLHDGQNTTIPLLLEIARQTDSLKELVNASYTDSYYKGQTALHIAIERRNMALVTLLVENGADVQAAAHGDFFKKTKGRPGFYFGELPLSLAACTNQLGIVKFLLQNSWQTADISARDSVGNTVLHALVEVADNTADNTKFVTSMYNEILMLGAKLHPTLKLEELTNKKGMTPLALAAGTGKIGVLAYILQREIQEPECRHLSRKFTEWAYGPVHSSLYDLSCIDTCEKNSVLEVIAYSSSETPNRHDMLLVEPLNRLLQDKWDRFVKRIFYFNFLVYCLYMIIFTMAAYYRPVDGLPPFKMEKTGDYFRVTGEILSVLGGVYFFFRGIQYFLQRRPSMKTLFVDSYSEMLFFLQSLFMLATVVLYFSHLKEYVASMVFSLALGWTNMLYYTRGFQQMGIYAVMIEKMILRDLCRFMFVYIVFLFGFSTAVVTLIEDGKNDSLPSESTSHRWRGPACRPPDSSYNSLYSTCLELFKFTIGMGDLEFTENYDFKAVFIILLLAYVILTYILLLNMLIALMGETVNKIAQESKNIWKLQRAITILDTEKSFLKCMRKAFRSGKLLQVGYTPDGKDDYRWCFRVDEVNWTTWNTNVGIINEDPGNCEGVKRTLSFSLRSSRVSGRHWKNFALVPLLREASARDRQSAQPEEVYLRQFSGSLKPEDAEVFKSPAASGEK

As to `CC(C)C[C@@H]1NC(=O)[C@@H](CC(C)C)OC(=O)CCNC(=O)[C@H](Cc2ccc(O)cc2)NC(=O)[C@H](CC(C)C)OC1=O`, the result in data set [1] was Active. The result in data set [2] was Active. Also, the result in data set [3], in data set [4] and in data set [5] was inactive.

Consider `CC(C)C[C@@H]1NC(=O)[C@@H](CC(C)C)OC(=O)CCNC(=O)[C@H](Cc2ccccc2)NC(=O)[C@H](CC(C)C)OC1=O`, for which the result in data set [1] was Active. For the same compound, the result in data set [2] was Active. Further, the result in data set [3], in data set [4] and in data set [5] was inactive.
